How the values were obtained:
HeLa = experiment: Cytotoxicity against human HeLa cells after 48 hrs by MTT assay; assay type: functional, cell-based
A498 = experiment: Growth inhibition of human A498 cells after 48 hrs by sulforhodamine B assay; assay type: functional; conditions: A498, 48 h
In short: (§1)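 Run in the National Cancer Institute 60-cell-line panel screen. Viability was read by sulforhodamine B staining of total protein content, so it reflects cell number rather than metabolic activity. Values are reported as GI50.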

MDA-MB-231 = experiment: Growth inhibition of human MDA-MB-231 cells after 48 hrs by sulforhodamine B assay; assay type: functional; conditions: MDA-MB-231, 48 h; in short: as §1
[1] = Cytotoxicity against human MA9.3 cells after 48 hrs by MTT assay; assay type: functional, cell-based
In short: (§2)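 Non-transformed human CD34+ blood stem/progenitor cells from umbilical cord blood were run alongside MA9.3, an AML line made by introducing the MLL-AF9 oncogene into human CD34+ cells. IC50 was determined on each cell type. Therapeutic index is the ratio between the MA9.3 and CD34+ IC50 values.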

SNB-75 = experiment: Growth inhibition of human SNB75 cells after 48 hrs by sulforhodamine B assay; assay type: functional; conditions: SNB-75, 48 h
In short: (§3)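 Run within the National Cancer Institute 60-cell-line panel. Viability was read by sulforhodamine B staining of total cellular protein, as a measure of cell number rather than metabolic activity. GI50 values were taken from the panel data.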

CAKI-1 = experiment: Growth inhibition of human CAKI-1 cells after 48 hrs by sulforhodamine B assay; assay type: functional; conditions: CAKI-1, 48 h; in short: as §1
LOX IMVI = experiment: Growth inhibition of human LOXIMVI cells after 48 hrs by sulforhodamine B assay; assay type: functional; in short: as §1
SF-295 = experiment: Growth inhibition of human SF295 cells after 48 hrs by sulforhodamine B assay; assay type: functional; conditions: SF-295, 48 h; in short: as §1
M14 = experiment: Growth inhibition of human M14 cells after 48 hrs by sulforhodamine B assay; assay type: functional; conditions: M14, 48 h; in short: as §1
SW-620 = experiment: Growth inhibition of human SW620 cells after 48 hrs by sulforhodamine B assay; assay type: functional; conditions: SW-620, 48 h; in short: as §3
SNB-19 = experiment: Growth inhibition of human SNB19 cells after 48 hrs by sulforhodamine B assay; assay type: functional; conditions: SNB-19, 48 h; in short: as §3
Hs-578T = experiment: Growth inhibition of human Hs578T cells after 48 hrs by sulforhodamine B assay; assay type: functional; in short: as §1
IGROV-1 = experiment: Growth inhibition of human IGROV1 cells after 48 hrs by sulforhodamine B assay; assay type: functional; conditions: IGROV-1, 48 h; in short: as §1
[2] = Cytotoxicity against human CD34-positive blood stem/progenitor cells after 48 hrs by MTT assay; assay type: cell-based; in short: as §2
NCI-H226 = experiment: Growth inhibition of human NCI-H226 cells after 48 hrs by sulforhodamine B assay; assay type: functional; conditions: NCI-H226, 48 h; in short: as §1
MCF7 = experiment: Growth inhibition of human MCF7 cells after 48 hrs by sulforhodamine B assay; assay type: functional; conditions: MCF7, 48 h; in short: as §1
MOLT-4 = experiment: Growth inhibition of human MOLT4 cells after 48 hrs by sulforhodamine B assay; assay type: functional; conditions: MOLT-4, 48 h; in short: as §1
RPMI-8226 = experiment: Growth inhibition of human RPMI8226 cells after 48 hrs by sulforhodamine B assay; assay type: functional; conditions: RPMI-8226, 48 h; in short: as §1
SR = experiment: Growth inhibition of human SR cells after 48 hrs by sulforhodamine B assay; assay type: functional; in short: as §3
SK-OV-3 = experiment: Growth inhibition of human SKOV3 cells after 48 hrs by sulforhodamine B assay; assay type: functional; conditions: SK-OV-3, 48 h; in short: as §1
[3] = Growth inhibition of human NCI-ADR-RES cells after 48 hrs by sulforhodamine B assay; assay type: functional; in short: as §1
SK-MEL-28 = experiment: Growth inhibition of human SK-MEL-28 cells after 48 hrs by sulforhodamine B assay; assay type: functional; conditions: SK-MEL-28, 48 h; in short: as §1
OVCAR-5 = experiment: Growth inhibition of human OVCAR5 cells after 48 hrs by sulforhodamine B assay; assay type: functional; conditions: OVCAR-5, 48 h; in short: as §1
[4] = Therapeutic index, ratio of IC50 for human CD34-positive blood stem/progenitor cells to IC50 for human MA9.3 cells; conditions: CD34-positive blood stem/progenitor cells versus MA9.3 cells, read-out: Ratio IC50
In short: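 Cytotoxicity was measured in parallel on non-cancerous human CD34+ blood stem/progenitor cells (UCB) and on the MA9.3 AML line, which was made by introducing the MLL-AF9 oncogene into human CD34+ cells. The index is IC50 in CD34+ cells divided by IC50 in MA9.3, reported as mean ± error.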

BT-549 = experiment: Growth inhibition of human BT549 cells after 48 hrs by sulforhodamine B assay; assay type: functional; conditions: BT-549, 48 h; in short: as §1
HCT-15 = experiment: Growth inhibition of human HCT15 cells after 48 hrs by sulforhodamine B assay; assay type: functional; conditions: HCT-15, 48 h; in short: as §1
MDA-MB-468 = experiment: Growth inhibition of human MDA-MB-468 cells after 48 hrs by sulforhodamine B assay; assay type: functional; conditions: MDA-MB-468, 48 h; in short: as §1
MDA-MB-435 = experiment: Growth inhibition of human MDA-MB-435 cells after 48 hrs by sulforhodamine B assay; assay type: functional; conditions: MDA-MB-435, 48 h; in short: as §1
RXF 393 = experiment: Growth inhibition of human RXF393 cells after 48 hrs by sulforhodamine B assay; assay type: functional; conditions: RXF 393, 48 h; in short: as §1
OVCAR-3 = experiment: Growth inhibition of human OVCAR3 cells after 48 hrs by sulforhodamine B assay; assay type: functional; conditions: OVCAR-3, 48 h; in short: as §1
U-251 = experiment: Growth inhibition of human U251 cells after 48 hrs by sulforhodamine B assay; assay type: functional; conditions: U-251, 48 h; in short: as §3
OVCAR-4 = experiment: Growth inhibition of human OVCAR4 cells after 48 hrs by sulforhodamine B assay; assay type: functional; conditions: OVCAR-4, 48 h; in short: as §1
T47D = experiment: Growth inhibition of human T47D cells after 48 hrs by sulforhodamine B assay; assay type: functional; in short: as §3
HOP-92 = experiment: Growth inhibition of human HOP92 cells after 48 hrs by sulforhodamine B assay; assay type: functional; conditions: HOP-92, 48 h; in short: as §1
[5] = Growth inhibition of human EKVX cells after 48 hrs by sulforhodamine B assay; assay type: functional; in short: as §1
SK-MEL-2 = experiment: Growth inhibition of human SK-MEL-2 cells after 48 hrs by sulforhodamine B assay; assay type: functional; conditions: SK-MEL-2, 48 h; in short: as §1
COLO 205 = experiment: Growth inhibition of human COLO205 cells after 48 hrs by sulforhodamine B assay; assay type: functional; conditions: COLO 205, 48 h; in short: as §1
UACC-257 = experiment: Growth inhibition of human UACC257 cells after 48 hrs by sulforhodamine B assay; assay type: functional; conditions: UACC-257, 48 h; in short: as §3
UACC-62 = experiment: Growth inhibition of human UACC62 cells after 48 hrs by sulforhodamine B assay; assay type: functional; conditions: UACC-62, 48 h; in short: as §3
786-0 = experiment: Growth inhibition of human 786-0 cells after 48 hrs by sulforhodamine B assay; assay type: functional; conditions: 786-0, 48 h; in short: as §1
HCT-116 = experiment: Growth inhibition of human HCT116 cells after 48 hrs by sulforhodamine B assay; assay type: functional; conditions: HCT-116, 48 h; in short: as §1
UO-31 = experiment: Growth inhibition of human UO31 cells after 48 hrs by sulforhodamine B assay; assay type: functional; conditions: UO-31, 48 h; in short: as §3
SF-539 = experiment: Growth inhibition of human SF539 cells after 48 hrs by sulforhodamine B assay; assay type: functional; conditions: SF-539, 48 h; in short: as §1
PC-3 = experiment: Growth inhibition of human PC3 cells after 48 hrs by sulforhodamine B assay; assay type: functional; conditions: PC-3, 48 h; in short: as §1
[6] = Growth inhibition of human HCC2998 cells after 48 hrs by sulforhodamine B assay; assay type: functional; conditions: HCC 2998, 48 h; in short: as §1
Malme-3M = experiment: Growth inhibition of human MALME-3M cells after 48 hrs by sulforhodamine B assay; assay type: functional; in short: as §1
DU-145 = experiment: Growth inhibition of human DU145 cells after 48 hrs by sulforhodamine B assay; assay type: functional; conditions: DU-145, 48 h; in short: as §1
ACHN = experiment: Growth inhibition of human ACHN cells after 48 hrs by sulforhodamine B assay; assay type: functional; in short: as §1
SN12C = experiment: Growth inhibition of human SN12C cells after 48 hrs by sulforhodamine B assay; assay type: functional; in short: as §3
HOP-62 = experiment: Growth inhibition of human HOP62 cells after 48 hrs by sulforhodamine B assay; assay type: functional; conditions: HOP-62, 48 h; in short: as §1
NCI-H322M = experiment: Growth inhibition of human NCI-H322M cells after 48 hrs by sulforhodamine B assay; assay type: functional; in short: as §1
NCI-H460 = experiment: Growth inhibition of human NCI-H460 cells after 48 hrs by sulforhodamine B assay; assay type: functional; conditions: NCI-H460, 48 h; in short: as §1
HT-29 = experiment: Growth inhibition of human HT-29 cells after 48 hrs by sulforhodamine B assay; assay type: functional; conditions: HT-29, 48 h; in short: as §1
KM12 = experiment: Growth inhibition of human KM12 cells after 48 hrs by sulforhodamine B assay; assay type: functional; conditions: KM12, 48 h; in short: as §1
NCI-H23 = experiment: Growth inhibition of human NCI-H23 cells after 48 hrs by sulforhodamine B assay; assay type: functional; conditions: NCI-H23, 48 h; in short: as §1
NCI-H522 = experiment: Growth inhibition of human NCI-H522 cells after 48 hrs by sulforhodamine B assay; assay type: functional; conditions: NCI-H522, 48 h; in short: as §1
SF-268 = experiment: Growth inhibition of human SF268 cells after 48 hrs by sulforhodamine B assay; assay type: functional; conditions: SF-268, 48 h; in short: as §1
SK-MEL-5 = experiment: Growth inhibition of human SK-MEL-5 cells after 48 hrs by sulforhodamine B assay; assay type: functional; conditions: SK-MEL-5, 48 h; in short: as §1

## CC(C)N(CCOc1ccc(O)cc1)c1ccccc1
HeLa
  IC50: 53 µM

## Oc1ccc(OCCN(CCOc2ccc(O)cc2)c2ccccc2)cc1
A498
  GI50: 5.3 µM
MDA-MB-231
  GI50: 0.9 µM
[1]
  IC50: 3 µM
HeLa
  IC50: 11 µM
SNB-75
  GI50: 5.3 µM
CAKI-1
  GI50: 0.4 µM
LOX IMVI
  GI50: 2.2 µM
SF-295
  GI50: 2.1 µM
M14
  GI50: 1.6 µM
SW-620
  GI50: 10 µM
SNB-19
  GI50: 11.2 µM
Hs-578T
  GI50: 14.5 µM
IGROV-1
  GI50: 3.6 µM
[2]
  IC50: 16 µM
NCI-H226
  GI50: 11.2 µM
MCF7
  GI50: 2.2 µM
MOLT-4
  GI50: 1.3 µM
RPMI-8226
  GI50: 3.8 µM
SR
  GI50: 0.5 µM
SK-OV-3
  GI50: 7.2 µM
[3]
  GI50: 1.2 µM
SK-MEL-28
  GI50: 14.8 µM
OVCAR-5
  GI50: 11.5 µM
[4]
  selectivity ratio: 5.3
BT-549
  GI50: 6.6 µM
HCT-15
  GI50: 10 µM
MDA-MB-468
  GI50: 10 µM
MDA-MB-435
  GI50: 2.6 µM
RXF 393
  GI50: 2.6 µM
OVCAR-3
  GI50: 4.2 µM
U-251
  GI50: 3 µM
OVCAR-4
  GI50: 10.5 µM
T47D
  GI50: 10.2 µM
HOP-92
  GI50: 3.7 µM
[5]
  GI50: 5.8 µM
SK-MEL-2
  GI50: 11.8 µM
COLO 205
  GI50: 20 µM
UACC-257
  GI50: 12.6 µM
UACC-62
  GI50: 2.9 µM
786-0
  GI50: 3.6 µM
HCT-116
  GI50: 4.1 µM
UO-31
  GI50: 1.5 µM
SF-539
  GI50: 2.8 µM
PC-3
  GI50: 6 µM
[6]
  GI50: 4.7 µM
Malme-3M
  GI50: 2.2 µM
DU-145
  GI50: 3.2 µM
ACHN
  GI50: 0.4 µM
SN12C
  GI50: 4.7 µM
HOP-62
  GI50: 8.9 µM
NCI-H322M
  GI50: 11 µM
NCI-H460
  GI50: 2.2 µM
HT-29
  GI50: 14.5 µM
KM12
  GI50: 4.7 µM
NCI-H23
  GI50: 2.1 µM
NCI-H522
  GI50: 2 µM
SF-268
  GI50: 3.2 µM
SK-MEL-5
  GI50: 2.6 µM
